Laboratory results published in ChEMBL document CHEMBL4725451, “Discovery of Tricyclic Xanthines as Agonists of the Cannabinoid-Activated Orphan G-Protein-Coupled Receptor GPR18” (ACS Med Chem Lett, 2020).
Activity calls are given as the source filed them. The rule behind the calls is not given here.

Tests used:
[1] = biological target: T1, N-arachidonyl glycine receptor (Homo sapiens) (UniProt Q14330); assay: Agonist activity at Prolink1-tagged human GPR18 receptor expressed in CHO cells assessed as induction of beta-arrestin recruitment at 10 uM after 90 mins by beta-galactosidase based topcount luminescence analysis relative to control; format: cell-based
T1 sequence (whole entry): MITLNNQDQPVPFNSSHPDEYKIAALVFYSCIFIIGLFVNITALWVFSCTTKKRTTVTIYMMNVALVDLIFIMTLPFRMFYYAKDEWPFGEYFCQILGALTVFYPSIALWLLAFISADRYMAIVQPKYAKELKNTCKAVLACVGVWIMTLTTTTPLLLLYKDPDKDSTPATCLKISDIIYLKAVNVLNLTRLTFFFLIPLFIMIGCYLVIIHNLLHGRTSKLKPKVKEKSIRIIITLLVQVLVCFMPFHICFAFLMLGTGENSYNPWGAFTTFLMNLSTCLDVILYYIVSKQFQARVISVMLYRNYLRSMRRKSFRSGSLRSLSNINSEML
In short: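 CHO cells stably expressing human GPR18, β-arrestin enzyme-complementation assay with luminescence read-out. Test compound at 10 μM single concentration; signal normalized to that of 10 μM Δ9-THC.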

[2] = biological target: T2, N-arachidonyl glycine receptor (Homo sapiens, UniProt Q14330); assay: Antagonist activity at Prolink1-tagged human GPR18 receptor expressed in CHO cells assessed as inhibition of THC-induced beta arrestin recruitment after 90 mins by beta-galactosidase based topcount luminescence analysis; format: functional, cell-based
T2 sequence (Q14330 whole entry): T1 sequence (whole entry)

[3] = biological target: T3, G-protein coupled receptor 55 (Homo sapiens, UniProt Q9Y2T6); assay: Agonist activity at Prolink1-tagged human GPR55 receptor expressed in CHO cells assessed as induction of beta-arrestin recruitment at 10 uM after 90 mins by beta-galactosidase based topcount luminescence analysis relative to control; format: cell-based
In short: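 CHO cells stably expressing GPR55, β2-arrestin recruitment detected by enzyme complementation and luminescence. Compounds tested at 10 μM; effect normalized to signal from 1 μM LPI.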

[4] = biological target: T3, G-protein coupled receptor 55; assay: Antagonist activity at Prolink1-tagged human GPR55 receptor expressed in CHO cells assessed as inhibition of lysophosphatidylinositol-induced beta arrestin recruitment after 90 mins by beta-galactosidase based topcount luminescence analysis; format: functional, cell-based
[5] = biological target: T3, G-protein coupled receptor 55; assay: Agonist activity at Prolink1-tagged human GPR55 receptor expressed in CHO cells assessed as induction of beta-arrestin recruitment after 90 mins by beta-galactosidase based topcount luminescence analysis; format: cell-based
[6] = biological target: T2, N-arachidonyl glycine receptor; assay: (§1) Agonist activity at Prolink1-tagged human GPR18 receptor expressed in CHO cells assessed as induction of beta-arrestin recruitment after 90 mins by beta-galactosidase based topcount luminescence analysis; format: cell-based
[7] = biological target: T1, N-arachidonyl glycine receptor (Homo sapiens); assay: Agonist activity at Prolink1-tagged human GPR18 receptor expressed in CHO cells assessed as increase in beta-arrestin recruitment at 1 uM in presence of THC at lower concentrations after 90 mins by beta-galactosidase based topcount luminescence analysis; format: cell-based; settings: filed as agonist
In short: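 GPR18-CHO β-arrestin recruitment assay. Fixed agonist at 1 μM combined with a THC concentration–response series. Means of three independent experiments in duplicate.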

[8] = biological target: Cannabinoid receptor 1 (Homo sapiens) (UniProt P21554); assay: Displacement of [3H]CP55,940 from human CB1 receptor expressed in CHO cell membranes after 2 hrs by liquid scintillation analysis
In short: (§2)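 CB receptor radioligand binding: test compound at 10 μM single concentration, scored for displacement of a CB-specific radioligand and for any increase in bound radioligand.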

[9] = biological target: T1, N-arachidonyl glycine receptor (Homo sapiens); assay: as §1, with “recruitment by measuring maximum inhibition of 2-(3-(6-(4-chlorophenoxy)hexyloxy)benzylidene)-6,7-dihydro-2H-imidazo[2,1-b][1,3]thiazin-3(5H)-one at 1 uM” for “recruitment”; format: cell-based; settings: filed as agonist
In short: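 Human GPR18 stably expressed in CHO cells, β-arrestin enzyme complementation. Antagonist concentration-inhibition curves run against a fixed 1 μM agonist stimulus. IC50 and maximal inhibition derived from curves; means of three independent experiments, each in duplicate.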

[10] = biological target: T1, N-arachidonyl glycine receptor (Homo sapiens); assay: Agonist activity at Prolink1-tagged human GPR18 receptor expressed in CHO cells assessed as effect on induction of beta-arrestin recruitment after 90 mins in presence of 3 to 20 uM […] antagonist 2-(3-(6-(4-chlorophenoxy)hexyloxy)benzylidene)-6,7-dihydro-2H-imidazo[2,1-b][1,3]thiazin-3(5H)-one by beta-galactosidase based topcount luminescence analysis; format: cell-based; settings: filed as agonist
[11] = biological target: Cannabinoid receptor 2 (Homo sapiens) (UniProt P34972); assay: Displacement of [3H]CP55,940 from human CB2 receptor expressed in CHO cell membranes after 2 hrs by liquid scintillation analysis; in short: as §2
[12] = biological target: T1, N-arachidonyl glycine receptor (Homo sapiens); assay: Agonist activity at Prolink1-tagged human GPR18 receptor expressed in CHO cells assessed as induction of beta-arrestin recruitment after 90 mins in presence of 3 uM THC by beta-galactosidase based topcount luminescence analysis; format: cell-based
In short: (§3)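 β-Arrestin recruitment in CHO cells expressing human GPR18. Agonist concentration–response curves recorded in the presence of fixed Δ9-THC (3 μM or 10 μM). Means of three independent experiments, each in duplicate.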

[13] = biological target: T1, N-arachidonyl glycine receptor (Homo sapiens); assay: Agonist activity at Prolink1-tagged human GPR18 receptor expressed in CHO cells assessed as induction of beta-arrestin recruitment after 90 mins in presence of 10 uM THC by beta-galactosidase based topcount luminescence analysis relative to control; format: cell-based; in short: as §3
[14] = biological target: T3, G-protein coupled receptor 55; assay: Antagonist activity at Prolink1-tagged human GPR55 receptor expressed in CHO cells assessed as inhibition of lysophosphatidylinositol-induced beta arrestin recruitment at 10 uM after 90 mins by beta-galactosidase based topcount luminescence analysis relative to control; format: functional, cell-based
In short: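 GPR55-expressing CHO cells, β-arrestin complementation luminescence. Percent inhibition by test compound at 10 μM of the response to 1 μM LPI.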

T3 sequence (Q9Y2T6 whole entry): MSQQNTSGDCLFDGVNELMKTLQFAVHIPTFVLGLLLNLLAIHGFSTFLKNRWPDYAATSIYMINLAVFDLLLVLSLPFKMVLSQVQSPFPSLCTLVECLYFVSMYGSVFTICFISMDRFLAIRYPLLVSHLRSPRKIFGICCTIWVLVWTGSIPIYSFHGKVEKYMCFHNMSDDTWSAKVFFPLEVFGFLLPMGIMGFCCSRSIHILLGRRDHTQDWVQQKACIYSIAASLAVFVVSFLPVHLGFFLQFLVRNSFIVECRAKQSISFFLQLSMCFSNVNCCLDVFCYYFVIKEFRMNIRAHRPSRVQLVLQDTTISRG
Chain of Cannabinoid receptor 1 (Homo sapiens) (P21554 whole entry): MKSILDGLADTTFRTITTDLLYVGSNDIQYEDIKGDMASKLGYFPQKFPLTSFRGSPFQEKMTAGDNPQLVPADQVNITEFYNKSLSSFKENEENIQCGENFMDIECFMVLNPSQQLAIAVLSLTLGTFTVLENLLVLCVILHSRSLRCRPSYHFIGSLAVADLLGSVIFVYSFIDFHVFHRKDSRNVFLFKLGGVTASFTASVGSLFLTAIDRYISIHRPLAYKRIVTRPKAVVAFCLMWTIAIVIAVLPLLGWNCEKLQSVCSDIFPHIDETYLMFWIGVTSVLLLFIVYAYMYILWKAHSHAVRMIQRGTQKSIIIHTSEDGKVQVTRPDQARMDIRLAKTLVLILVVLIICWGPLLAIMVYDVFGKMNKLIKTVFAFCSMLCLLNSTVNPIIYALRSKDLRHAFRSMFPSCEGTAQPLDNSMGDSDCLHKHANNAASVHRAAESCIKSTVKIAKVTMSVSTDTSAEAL
Chain of Cannabinoid receptor 2 (Homo sapiens) (P34972 whole entry): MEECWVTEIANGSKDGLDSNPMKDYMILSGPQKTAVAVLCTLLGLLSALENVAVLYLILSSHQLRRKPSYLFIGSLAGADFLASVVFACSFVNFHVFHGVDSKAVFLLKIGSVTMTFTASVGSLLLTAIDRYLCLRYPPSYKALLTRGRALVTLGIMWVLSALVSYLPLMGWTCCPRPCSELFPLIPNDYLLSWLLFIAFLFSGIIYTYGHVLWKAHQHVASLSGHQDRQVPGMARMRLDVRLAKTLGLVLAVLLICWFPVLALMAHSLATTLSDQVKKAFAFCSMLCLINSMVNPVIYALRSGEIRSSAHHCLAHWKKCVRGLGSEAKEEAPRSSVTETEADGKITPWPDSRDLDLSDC

SMILES | Activity [1] [%] | IC50 [2] [µM] | Activity [3] [%] | IC50 [4] [µM] | EC50 [5] [µM] | EC50 [6] [µM] | Activity [7] | Activity [8] | inhibition [9] [%] | Activity [10] | Activity [11] | Activity [12] | inhibition [13] | inhibition [14] [%] | Activity ([1]; filed as agonist) [%]
COc1ccc(CCN2CCCn3c2nc2c3c(=O)n(C)c(=O)n2C)cc1 | -2 | > 10 | -6 | > 10 | > 10 | > 10 | – | – | – | – | – | – | – | – | –
Cn1c(=O)c2c(nc3n2CCCN3CCc2c[nH]c3ccccc23)n(C)c1=O | – | – | -5 | > 10 | > 10 | 0.562 | Active | inactive | 65 | Active | inactive | inactive | inactive | 20 | –
CCCCCN1CCCn2c1nc1c2c(=O)n(C)c(=O)n1C | -1 | > 10 | 10 | > 10 | > 10 | > 10 | – | – | – | – | – | – | – | – | –
Cn1c(=O)c2c(nc3n2CCCN3Cc2ccc(Cl)cc2)n(C)c1=O | 6 | > 10 | -9 | > 10 | > 10 | > 10 | – | – | – | – | – | – | – | 1 | –
CCCCN1CCCn2c1nc1c2c(=O)n(C)c(=O)n1C | 26 | > 10 | -4 | > 10 | > 10 | > 10 | – | – | – | – | – | – | – | 34 | –
Cn1c(=O)c2c(nc3n2CCCN3CCc2ccccc2)n(C)c1=O | 2 | > 10 | 16 | > 10 | > 10 | > 10 | – | – | – | – | – | – | – | -10 | –
Cn1c(=O)c2c(nc3n2CCN3CCc2c[nH]c3ccccc23)n(C)c1=O | – | – | – | > 10 | > 10 | – | – | – | – | – | – | – | – | – | –
CCN1CCCn2c1nc1c2c(=O)n(C)c(=O)n1C | 2 | > 10 | -16 | > 10 | > 10 | > 10 | – | – | – | – | – | – | – | 17 | –
COc1ccc(CCN2CCCn3c2nc2c3c(=O)n(C)c(=O)n2C)cc1OC | -39 | > 10 | 15 | > 10 | > 10 | > 10 | – | – | – | – | – | – | – | 32 | –
Cn1c(=O)c2c(nc3n2CCN3c2ccc(O)cc2)n(C)c1=O | 22 | > 10 | 13 | > 10 | > 10 | > 10 | – | – | – | – | – | – | – | – | –
Cn1c(=O)c2c(nc3n2CCCCN3CCc2c[nH]c3ccccc23)n(C)c1=O | – | – | – | > 10 | > 10 | – | – | – | – | – | – | – | – | – | –
CCCCCc1cc(O)c2c(c1)OC(C)(C)[C@@H]1CCC(C)=C[C@@H]21 [DRONABINOL] | – | – | -4 | – | > 10 | – | – | – | – | – | – | – | – | – | –
COCCN1CCCn2c1nc1c2c(=O)n(C)c(=O)n1C | – | > 10 | 18 | > 10 | > 10 | > 10 | – | – | – | – | – | – | – | -4 | 40
Cn1c(=O)c2c(nc3n2CCCN3CCc2ccc(Cl)cc2)n(C)c1=O | 14 | > 10 | 10 | > 10 | > 10 | > 10 | – | – | – | – | – | – | – | – | –
CCCn1c(=O)c2c(nc3n2CCCN3CCc2c[nH]c3ccccc23)n(CCC)c1=O | -12 | > 10 | – | > 10 | > 10 | > 10 | – | – | – | – | – | – | – | -4 | –
C=C(C)[C@@H]1CCC(C)=C[C@H]1c1c(O)cc(O)cc1CCCCC | – | > 10 | 7 | > 10 | > 10 | > 10 | – | – | – | – | – | – | – | 33 | –
CCCCC/C=C\C/C=C\C/C=C\C/C=C\CCCC(=O)NCC(=O)O [ARACHIDONOYL GLYCINE] | – | > 10 | – | – | – | > 10 | – | – | – | – | – | – | – | – | –
CCN(CC)CCN1CCCn2c1nc1c2c(=O)n(C)c(=O)n1C | 39 | > 10 | 4 | > 10 | > 10 | > 10 | – | – | – | – | – | – | – | -3 | –
